Laboratory results from ChEMBL document CHEMBL4190313, “In vitro targeting of colon cancer cells using spiropyrazoline oxindoles” (Eur J Med Chem, 2017).
Each block holds one compound with its values, some of them ahead of it. Activity calls are given as the source filed them. No cut-off for these calls is given here.

Key:
[1] = target: T1, Tumour suppressor p53/oncoprotein Mdm2 (Homo sapiens) (UniProt P04637+Q00987); experiment: Inhibition of MDM2/p53 interaction in human HCT116 cells assessed as upregulation of p53 protein expression at IC50 after 72 hrs by Western blot analysis; format: cell-based
HCT-116 [2] = experiment: Cytotoxicity against human HCT116 p53+/+ cells at 2 times IC50 after 72 hrs by LDH release assay relative to control; format: functional
How it was run: (§1)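 HCT-116 p53+/+ cells treated at IC50 or 2xIC50, or DMSO, for 72 h. Supernatant mixed with LDH assay substrate 10-30 min at room temperature in the dark; absorbance 490 nm, 620 nm reference. LDH release normalized to DMSO control; mean ± SEM of three independent experiments.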

[3] = target: T1, Tumour suppressor p53/oncoprotein Mdm2 (Homo sapiens); experiment: Inhibition of MDM2/p53 interaction in human HCT116 cells assessed as downregulation of MDM2 protein expression at IC50 after 72 hrs by Western blot analysis; format: cell-based
HCT-116 [4] = experiment: Cytotoxicity against human HCT116 p53+/+ cells at IC50 after 72 hrs by LDH release assay; format: functional, cell-based; how it was run: as §1
CCD-18Co [5] = experiment: Cytotoxicity against human CCD-18Co cells at IC80 after 72 hrs by MTS assay relative to control; format: cell-based
HCT-116 [6] = experiment: Cell cycle arrest in human HCT116 p53+/+ cells assessed as accumulation at G0/G1 phase at IC50 after 48 hrs by propidium iodide staining-based flow cytometric analysis (reference value: 50.48%); format: functional
CCD-18Co [7] = experiment: Cytotoxicity against human CCD-18Co cells at IC50 after 72 hrs by MTS assay; format: cell-based
HCT-116 [8] = experiment: Antiproliferative activity against human HCT116 p53-/- cells after 72 hrs by MTS assay; format: functional, cell-based; conditions: HCT-116, 72 h
How it was run: (§2)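 Cells allowed to adhere 24 h (1x10⁴/well), then exposed to 0.5-50 μM compound from DMSO stocks (final DMSO ≤0.8% v/v) for 72 h. Viability by MTS bio-reduction to formazan, absorbance 490 nm. IC50 from log(inhibitor) vs response (variable slope) fit, at least three independent experiments; table values mean ± SD of three experiments in duplicate.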

HCT-116 [9] = experiment: Antiproliferative activity against human HCT116 p53+/+ cells after 72 hrs by MTS assay; format: functional, cell-based; conditions: HCT-116, 72 h; how it was run: as §2
[10] = target: E3 ubiquitin-protein ligase Mdm2 (Homo sapiens) (UniProt Q00987); experiment: Inhibition of FAM-tagged p53-based fluorescent probe binding to human His-tagged MDM2 (1 to 118 residues) up to 400 uM after 30 mins by fluorescence polarization assay
How it was run: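 Recombinant human His-tagged MDM2 (residues 1-118), final 10 nM, preincubated with 5-FAM-labelled p53-based peptidomimetic probe, final 1 nM (Kd 1.4 ± 0.3 nM). Buffer: 100 mM potassium phosphate pH 7.5, 100 μg/ml bovine γ-globulin, 0.02% sodium azide, 0.01% Triton X-100, final 4% DMSO. Incubated 30 min at room temperature with shaking; polarization read at ex 485/em 530 nm. Inhibition calculated against protein+probe and free-probe controls.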

HCT-116 [11] = experiment: Cell cycle arrest in human HCT116 p53+/+ cells assessed as accumulation at G0/G1 phase at IC50 after 24 hrs by propidium iodide staining-based flow cytometric analysis (reference value: 33.49%); format: functional
HCT-116 [12] = experiment: Synergistic cytotoxicity against human HCT116 p53+/+ cells at IC10 to IC20 after 72 hrs in presence of 5-FU by MTS assay; format: functional, cell-based
HCT-116 [13] = experiment: Synergistic cytotoxicity against human HCT116 p53+/+ cells at IC50 after 72 hrs in presence of 5-FU by MTS assay; format: functional, cell-based
HCT-116 [14] = experiment: Cell cycle arrest in human HCT116 p53+/+ cells assessed as accumulation at S phase at IC50 after 48 hrs by propidium iodide staining-based flow cytometric analysis (reference value: 22.67%); format: functional
HCT-116 [15] = experiment: Induction of apoptosis in human HCT116 p53+/+ cells assessed as early apoptotic cells at IC50 after 72 hrs by Annexin V-FITC/7-AAD staining-based flow cytometric analysis relative to control; format: functional
How it was run: (§3)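 HCT-116 p53+/+ cells (5x10⁴/well) exposed at IC50 or 2xIC50, or DMSO, for 72 h. Medium and Accutase-detached cells pooled, resuspended in PBS/2% FBS, stained with Annexin V/7-AAD reagent 20 min at room temperature in the dark. Flow cytometry, at least 5000 events per sample; mean ± SD of three independent experiments.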

HCT-116 [16] = experiment: Cell cycle arrest in human HCT116 p53+/+ cells assessed as accumulation at G2/M phase at IC50 after 24 hrs by propidium iodide staining-based flow cytometric analysis (reference value: 29.07%); format: functional
[17] = target: T1, Tumour suppressor p53/oncoprotein Mdm2 (Homo sapiens); experiment: Inhibition of MDM2-V2/V1-p53 (unknown origin) interaction expressed in human HCT116 p53-/- cells at 20 uM after 20 hrs by biomolecular fluorescence complementation-based flow cytometric analysis; format: cell-based
How it was run: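 HCT-116 p53-/- cells cotransfected with 1 µg each of V1-p53 and MDM2-V2 Venus BiFC plasmids by lipofection. Medium replaced 4-6 h later and compound added at 5, 10 or 20 μM, or DMSO, for a further 20 h. Cells detached with accutase; Venus fluorescence by flow cytometry, normalized to DMSO (100%). Mean ± SD of three independent experiments.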

HCT-116 [18] = experiment: Cell cycle arrest in human HCT116 p53+/+ cells assessed as accumulation at S phase at IC50 after 24 hrs by propidium iodide staining-based flow cytometric analysis (reference value: 37.44%); format: functional
HCT-116 [19] = experiment: Cell cycle arrest in human HCT116 p53+/+ cells assessed as accumulation at G2/M phase at IC50 after 48 hrs by propidium iodide staining-based flow cytometric analysis (reference value: 26.85%); format: functional
HCT-116 [20] = experiment: Induction of apoptosis in human HCT116 p53+/+ cells assessed as increase in early apoptotic cells at 2 times IC50 after 72 hrs by Annexin V-FITC/7-AAD staining-based flow cytometric analysis; format: functional, cell-based; how it was run: as §3

T1 sequence (P04637 whole entry, looked up): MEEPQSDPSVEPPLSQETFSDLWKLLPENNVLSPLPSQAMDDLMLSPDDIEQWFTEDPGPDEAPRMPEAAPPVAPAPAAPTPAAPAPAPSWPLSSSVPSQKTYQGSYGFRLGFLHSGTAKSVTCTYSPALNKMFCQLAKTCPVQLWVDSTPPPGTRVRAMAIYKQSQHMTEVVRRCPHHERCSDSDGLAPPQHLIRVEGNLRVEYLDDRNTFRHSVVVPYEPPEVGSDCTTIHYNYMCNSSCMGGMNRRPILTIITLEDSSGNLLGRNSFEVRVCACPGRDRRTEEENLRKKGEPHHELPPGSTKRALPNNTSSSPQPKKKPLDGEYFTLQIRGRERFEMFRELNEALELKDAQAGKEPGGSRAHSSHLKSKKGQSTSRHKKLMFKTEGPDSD
T1 sequence (Q00987 whole entry, looked up): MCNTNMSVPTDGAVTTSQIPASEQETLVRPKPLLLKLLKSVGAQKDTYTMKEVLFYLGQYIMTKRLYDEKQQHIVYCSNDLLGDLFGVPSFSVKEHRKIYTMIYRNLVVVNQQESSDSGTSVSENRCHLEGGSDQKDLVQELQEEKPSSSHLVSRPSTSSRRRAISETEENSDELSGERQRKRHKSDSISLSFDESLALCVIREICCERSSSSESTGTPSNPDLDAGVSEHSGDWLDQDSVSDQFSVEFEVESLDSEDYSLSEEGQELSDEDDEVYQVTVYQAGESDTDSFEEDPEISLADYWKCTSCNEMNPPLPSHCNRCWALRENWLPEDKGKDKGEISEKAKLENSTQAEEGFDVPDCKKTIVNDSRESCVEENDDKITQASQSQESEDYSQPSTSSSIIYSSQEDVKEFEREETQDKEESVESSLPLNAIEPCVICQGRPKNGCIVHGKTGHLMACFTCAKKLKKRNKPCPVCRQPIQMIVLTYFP
Chain of E3 ubiquitin-protein ligase Mdm2 (Homo sapiens) (Q00987 whole entry, looked up, the tested form may be a part): as the sequence (Q00987 whole entry, looked up) above

inhibition [1]: Active
inhibition [3]: Active
IC50 (HCT-116 [8]): 14.2 µM
IC50 (HCT-116 [9]): 13.1 µM
inhibition [10]: inactive
inhibition [17]: Active
Structure (SMILES): O=C1Nc2ccc(Br)cc2[C@]12[C@@H](c1ccccc1)C(c1ccccc1)=NN2c1ccccc1
fold change (FC) (HCT-116 [2]): 1.5
Activity (HCT-116 [4]): inactive
Activity (CCD-18Co [5]): 20%
Activity (HCT-116 [6]): 62%
Activity (CCD-18Co [7]): Non-Toxic
Activity (HCT-116 [11]): 41.85%
Activity (HCT-116 [12]): Active
Activity (HCT-116 [13]): inactive
Activity (HCT-116 [14]): 15.38%
Activity (HCT-116 [15]): 10%
Activity (HCT-116 [16]): 19.55%
Activity (HCT-116 [18]): 38.59%
Activity (HCT-116 [19]): 15.17%

IC50 (HCT-116 [9]): 18.4 µM
Structure (SMILES): CC(C)(C)C1=NN(c2ccccc2)[C@]2(C(=O)Nc3cc(Cl)ccc32)[C@H]1c1cccc(Cl)c1

IC50 (HCT-116 [9]): 13.3 µM
Structure (SMILES): CC(C)(C)C1=NN(c2ccccc2)[C@]2(C(=O)Nc3c(Cl)cccc32)[C@H]1c1ccccc1

IC50 (HCT-116 [9]): > 20 µM
Structure (SMILES): CC(C)(C)C1=NN(c2ccccc2Cl)[C@]2(C(=O)Nc3ccc(Cl)cc32)[C@H]1c1ccccc1

IC50 (HCT-116 [9]): 35 µM
Structure (SMILES): O=C1Nc2cc(Br)ccc2[C@@]12ON=C(c1ccccc1)[C@@H]2c1ccccc1

IC50 (HCT-116 [9]): 12.8 µM
Structure (SMILES): COc1ccc(C2=NN(c3ccccc3)[C@]3(C(=O)Nc4cc(Br)ccc43)[C@H]2c2ccccc2)cc1

IC50 (HCT-116 [9]): > 20 µM
Structure (SMILES): O=C1Nc2c(Cl)cccc2[C@]12[C@@H](c1ccccc1)C(c1ccccc1)=NN2c1ccccc1Cl

IC50 (HCT-116 [9]): 16.7 µM
Structure (SMILES): O=C1Nc2cc(Cl)ccc2[C@]12[C@@H](c1ccccc1)C(c1ccccc1)=NN2c1ccccc1

IC50 (HCT-116 [9]): 11.7 µM
Structure (SMILES): COc1ccc(C2=NN(c3ccccc3)[C@]3(C(=O)Nc4ccccc43)[C@H]2c2ccccc2)cc1

IC50 (HCT-116 [9]): > 20 µM
Structure (SMILES): CC(C)(C)C1=NN(c2ccccc2)[C@]2(C(=O)Nc3cc(Cl)ccc32)[C@H]1c1ccccc1

IC50 (HCT-116 [9]): 15.6 µM
Structure (SMILES): COc1ccc(C2=NN(c3ccccc3)[C@]3(C(=O)Nc4c(Cl)cccc43)[C@H]2c2ccccc2)cc1

IC50 (HCT-116 [9]): 17.3 µM
Structure (SMILES): CC(C)(C)C1=NN(c2ccccc2Cl)[C@]2(C(=O)Nc3c(Cl)cccc32)[C@H]1c1ccccc1

IC50 (HCT-116 [9]): > 20 µM
Structure (SMILES): CC(C)(C)C1=NN(c2ccccc2Cl)[C@]2(C(=O)Nc3ccccc32)[C@H]1c1ccccc1

IC50 (HCT-116 [9]): 10.6 µM
Structure (SMILES): COc1ccc(C2=NN(c3ccccc3)[C@]3(C(=O)Nc4ccc(Cl)cc43)[C@H]2c2ccccc2)cc1

IC50 (HCT-116 [9]): 16.6 µM
Structure (SMILES): O=C1Nc2c(Cl)cccc2[C@]12[C@@H](c1ccccc1)C(c1ccccc1)=NN2c1ccccc1

IC50 (HCT-116 [9]): 39.8 µM
Structure (SMILES): O=C1Nc2cc(Cl)ccc2[C@@]12ON=C(c1ccccc1)[C@@H]2c1ccccc1

IC50 (HCT-116 [9]): 12.4 µM
Structure (SMILES): O=C1Nc2cc(Cl)c(F)cc2[C@]12[C@@H](c1ccccc1)C(c1ccccc1)=NN2c1ccccc1

IC50 (HCT-116 [9]): > 20 µM
Structure (SMILES): CC(C)(C)C1=NN(c2ccccc2)[C@]2(C(=O)Nc3cc(Br)ccc32)[C@H]1c1ccccc1

IC50 (HCT-116 [9]): 11 µM
Structure (SMILES): O=C1Nc2ccc(Cl)cc2[C@]12[C@@H](c1ccccc1)C(c1ccccc1)=NN2c1ccccc1

IC50 (HCT-116 [9]): 33.4 µM
Structure (SMILES): COc1ccc(C2=NO[C@]3(C(=O)Nc4cc(Br)ccc43)[C@H]2c2ccccc2)cc1

IC50 (HCT-116 [9]): > 20 µM
Structure (SMILES): CC(C)(C)C1=NN(c2ccccc2)[C@]2(C(=O)Nc3ccccc32)[C@H]1c1ccccc1

IC50 (HCT-116 [9]): 15.9 µM
Structure (SMILES): O=C1Nc2cc(Br)ccc2[C@]12[C@@H](c1ccccc1)C(c1ccccc1)=NN2c1ccccc1

IC50 (HCT-116 [9]): > 20 µM
Structure (SMILES): O=C1Nc2ccccc2[C@]12[C@@H](c1ccccc1)C(c1ccccc1)=NN2c1ccccc1

inhibition [1]: Active
inhibition [3]: Active
IC50 (HCT-116 [8]): 11.6 µM
IC50 (HCT-116 [9]): 10.9 µM
inhibition [17]: Active
Structure (SMILES): COc1ccc(C2=NN(c3ccccc3)[C@]3(C(=O)Nc4cc(Cl)ccc43)[C@H]2c2cccc(Cl)c2)cc1
fold change (FC) (HCT-116 [2]): 1.5
Activity (HCT-116 [4]): inactive
Activity (CCD-18Co [5]): 20%
Activity (HCT-116 [6]): 54.78%
Activity (HCT-116 [20]): Active
Activity (CCD-18Co [7]): Non-Toxic
Activity (HCT-116 [11]): 50.22%
Activity (HCT-116 [14]): 20.35%
Activity (HCT-116 [15]): 10%
Activity (HCT-116 [16]): 11.33%
Activity (HCT-116 [18]): 38.45%
Activity (HCT-116 [19]): 24.87%

IC50 (HCT-116 [9]): 17 µM
Structure (SMILES): CC(C)(C)C1=NN(c2ccccc2)[C@]2(C(=O)Nc3ccc(Cl)cc32)[C@H]1c1ccccc1

IC50 (HCT-116 [9]): > 20 µM
Structure (SMILES): CC(C)(C)C1=NN(c2ccccc2)[C@]2(C(=O)Nc3ccc(Br)cc32)[C@H]1c1ccccc1
